Compound activity: PubChem, The Scripps Research Institute Molecular Screening Center
Sampled rows, rich in hits. Any-hit rate of the full collection: about 1.9%.
CHRM4 PAM: potentiates acetylcholine response at human M4 receptor. CHO-K1 hM4/Gqi5, Fluo-8 calcium fluorescence, ACh EC20; 0% = ACh EC20, 100% = maximal ACh. P08173. activation, % at 3 µM. 360,000 compounds, 0.4% hits;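 active = activation above its plate's cutoff, the mean activation of sample wells plus 3 SD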
M4 antag: blocks acetylcholine activation of human M4 receptor | P08173 | AID 624125 | CHO-hM4 cells, ACh EC80, Fluo-8 calcium fluorescence | inhibition, % at 3 µM | 360,000 compounds, 0.73% hits;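 active = inhibition above its plate's cutoff, the mean inhibition of sample wells plus 3 SD, cut at about 27% in these data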;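 also: 0% = acetylcholine EC80 with DMSO and 100% = DMSO without agonist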
CHRM5 antagonist: blocks acetylcholine activation of human M5 receptor. 360,000 compounds, 0.59% hits. P08912. CHO-hM5 cells, Fluo-8 calcium fluorescence, ACh EC80. inhibition, % at 3 µM. AID 624040;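 active = inhibition above a per-plate cutoff, the mean of that plate's test compounds plus 3 SD, cut at about 27% in these data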;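 also: 0% = acetylcholine EC80 with DMSO and 100% = DMSO without agonist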
Target sequence (P08912 whole entry, looked up): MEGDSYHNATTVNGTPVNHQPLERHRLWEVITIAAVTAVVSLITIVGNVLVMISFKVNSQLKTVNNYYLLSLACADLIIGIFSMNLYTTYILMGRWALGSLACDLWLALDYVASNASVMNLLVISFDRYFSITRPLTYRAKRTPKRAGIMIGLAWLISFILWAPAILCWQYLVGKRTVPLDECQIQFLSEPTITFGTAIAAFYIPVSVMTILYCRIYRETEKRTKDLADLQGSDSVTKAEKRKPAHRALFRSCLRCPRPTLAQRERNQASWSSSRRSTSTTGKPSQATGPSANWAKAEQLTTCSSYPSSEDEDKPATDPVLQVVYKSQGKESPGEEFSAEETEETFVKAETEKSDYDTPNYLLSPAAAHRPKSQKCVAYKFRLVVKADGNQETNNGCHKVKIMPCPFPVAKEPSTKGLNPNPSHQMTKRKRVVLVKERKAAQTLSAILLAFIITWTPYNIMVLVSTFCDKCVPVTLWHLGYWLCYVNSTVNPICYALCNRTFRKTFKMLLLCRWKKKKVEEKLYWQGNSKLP
M5 ag: agonists of human muscarinic M5 receptor (CHRM5); activation, % at 3 µM; P08912; 360,000 compounds, 0.19% hits; CHO-K1 hM5 cells, Fluo-8 calcium fluorescence; 0% DMSO wells, 100% maximal acetylcholine response;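 active = activation above the run's mean over test compounds plus 3 SD, cut at about 23% in these data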;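 also: signal is peak over basal fluorescence ratio across the kinetic read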
M5 PAM: potentiates acetylcholine response at human M5 receptor. CHO-K1 hM5, Fluo-8 calcium, ACh EC20 PAM; 0% = ACh EC20, 100% = ACh EC100. activation, % at 3 µM. 360,000 compounds, 0.3% hits;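 active = activation above the run cutoff, the mean activation of all test compounds plus 3 SD, cut at about 18% in these data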
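system = human M5 receptor in CHO-K1 cells | reagent = EC20 acetylcholine as agonist stimulus | compound dosing = single-point, 3 µM nominal | incubation = Fluo-8 loading 80 min at 37 °C plus 30 min room temperature | detection = Fluo-8 calcium dye fluorescence, kinetic read | benchmarks = low control EC20 acetylcholine (0%), high control EC100 acetylcholine (100%)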
CHRM4 agonist: CHRM4 agonism in calcium assay. CHO-K1 hM4/Gqi5, Fluo-8 calcium fluorescence; vehicle 0%, full acetylcholine response 100%. activation, % at 3 µM. P08173. 360,000 compounds, 0.14% hits;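 active = activation above the run mean over all test wells plus 3 SD, cut at about 32% in these data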;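 also: peak over basal fluorescence ratio per well then scaled between controls; 0% = DMSO wells and 100% = acetylcholine at EC100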
* hit, by the source's call.

SMILES	CHRM4 PAM	M4 antag	CHRM5 antagonist	M5 ag	M5 PAM	CHRM4 agonist
O=C1c2cccc3c(O)ccc(c23)C(=O)N1Cc1ccccc1	-28	47*	56*	173*	-34	178*
CN(CCCCCCCCC(=O)/C=N/O)Cc1ccccc1	-40	73*	11	-7	-10	1
CCOC(=O)c1cn(Cc2ccccc2)c(C(=O)OC(C)(C)C)c1O	-15	15	15	12	-21	81*
O=[N+]([O-])c1c(Nc2cccc(O)c2)cc(Cl)c2nonc12	-2	60*	15	-5	2	-2
COc1ccccc1C(=O)NCC(=O)NNC(=O)C1COc2ccccc2O1 (stereo not drawn)	14	0	-6	3	6	1
CC(=O)Nc1ccc(OCC(=O)c2ccc(C)cc2C)cc1	-3	2	0	3	3	3
Cc1ccc(/C=C/C(=O)c2cc(Br)ccc2OC(=O)c2ccco2)cc1	7	-8	-6	-3	21*	0
CC(C)(C)N1C(=O)c2ccccc2NC(=O)C1C(=O)Nc1ccc2c(c1)OCCO2 (stereo not drawn)	6	1	5	0	-2	4
Cc1c(C(=O)NCCC2=CCCCC2)oc2ccc(S(=O)(=O)N3CCOCC3)cc12	-14	14	28*	3	-23	16
COc1ccc(C(=O)c2sc(Nc3ccccc3)c(C(=O)Nc3ccc(OC)c(OC)c3)c2N)cc1	1	-11	17	-1	-6	2
CC(/C=N/NC(=O)c1nnn(-c2nonc2N)c1C(C)C)=C\c1ccco1	17*	8	-3	0	7	2
O=C(c1cccc(Cl)c1)N1CCCC(C(=O)N2CCCCCC2)C1 (stereo not drawn)	-10	10	6	-6	-5	0
COC(=O)NNS(=O)(=O)c1ccc(C)cc1	-2	-7	-3	2	0	0
O=c1oc(-c2ccccc2F)nc2scc(-c3ccccc3)c12	-2	0	8	1	3	0
CCOC(=O)Nc1ccc2c(c1)N(C(=O)CCN1CCN(C)CC1)c1ccccc1S2	-6	5	-4	-5	-5	1
COc1cccc(CNC(=O)C2CCC(=O)N(CC3CCCCC3)C2)c1OC (stereo not drawn)	5	-22	2	-2	1	3
O=C(C[n+]1cc(-c2ccccc2)n2c1CCCCC2)c1ccc(Cl)cc1	0	-6	-2	-10	0	0
CC1CN(C(=O)c2cc(-c3ccncc3)nc3ccccc23)CC(C)O1 (stereo not drawn)	23*	-14	-3	-4	-4	2
COc1cccc(CNC(=O)c2ccc(C)c(NC3=NC4CS(=O)(=O)CC4S3)c2)c1 (stereo not drawn)	4	5	1	0	-2	0
COc1cc2c(cc1OC)C(c1ccc(Br)cc1)N(C(=O)c1ccccc1C(=O)O)CC2 (stereo not drawn)	8	-5	8	-4	5	4
NC(=O)NC(Cc1ccccc1)C(=O)NNC(=O)COc1ccccc1Cl (stereo not drawn)	3	0	9	0	3	1
CC1(c2ccc(OC(F)F)cc2)NC(=O)N(CC(=O)Nc2ccc(F)cc2)C1=O (stereo not drawn)	19	-13	9	24*	-5	32*
Fc1ccc(CNC(=S)Nc2ccc(Cl)cc2)cc1	-13	5	31*	2	-23	12
O=C(COC(=O)c1ccc(Cl)nc1)Nc1cccnc1Cl	0	5	8	4	-2	0
CCOC(=O)c1ccccc1NC(=O)COC(=O)CSc1ccccc1	21*	-4	-2	-1	2	0
SMILES	CHRM4 PAM	M4 antag	CHRM5 antagonist	M5 ag	M5 PAM	CHRM4 agonist
O=C(c1c(F)cccc1F)N1CCCC(c2nc(-c3ccc(Cl)cc3)no2)C1 (stereo not drawn)	-10	-4	28*	-4	-25	10
O=C(c1cccc(NS(=O)(=O)c2ccc(F)c(F)c2)c1)N1CCN(C(c2ccccc2)c2ccccc2)CC1	31*	-9	9	-2	-4	2
Cc1ccnc(NS(=O)(=O)c2ccc(NC(=O)C34CC5CC(CC(C5)C3)C4)cc2)n1	4	-16	0	-4	28*	0
C[N+]1(C)CCC(=C2c3ccccc3CC(=O)c3sccc32)CC1	-29	80*	77*	-8	-17	0
Cc1cc(=O)[nH]c2cc(Cl)ccc12	9	6	0	0	5	0
C1CCN(C2CCN(c3nc4nonc4nc3N3CCSCC3)CC2)C1	-20	31*	7	-9	-11	1
Cc1nc2ccn(Cc3ccccc3)c(=O)c2cc1C(=O)N1CCN(c2ccccc2)CC1	14*	-6	6	-4	2	1
OCC1OC(n2cnc3c(NCc4ccco4)ncnc32)C(O)C1O (stereo not drawn)	-1	-4	4	0	2	0
C[C@H](NC(=O)C1CC(=O)N(c2ccc3c(c2)OCO3)C1)C(=O)NC1CCCCC1 (stereo partly drawn)	-1	5	12	-6	-4	1
Nc1nc(Nc2ccccc2F)sc1C(=O)c1ccccc1	2	-2	-6	28*	6	1
CCC(NC(=O)CCCc1ccccc1)c1ccccc1 (stereo not drawn)	-1	6	6	-5	-4	0
O=C(O)CN1CCNCCN(CC(=O)O)CCNCC1	2	-9	2	3	-3	0
Cc1ccc(NC(=O)CC2SC(=NC3CCCCC3)NC2=O)cc1 (stereo not drawn)	18*	-9	-2	-5	1	0
Cc1c(C(c2ccc(O)cc2)c2c(C)n(C)n(-c3ccccc3)c2=O)c(=O)n(-c2ccccc2)n1C	-8	-4	31*	1	-13	12
Cc1ccc(S(=O)(=O)N(C)C)cc1NC(=O)C1CCCCN1S(=O)(=O)c1ccccc1 (stereo not drawn)	24*	-3	3	-6	-5	1
CC1=NNC(=O)/C1=C\c1cn(-c2ccccc2)nc1-c1ccc(F)cc1	-7	3	50*	21	-4	6
COc1ccc(C2CC(c3ccccc3)=NN2c2ccc(S(N)(=O)=O)cc2)cc1 (stereo not drawn)	1	-10	11	1	7	5
CC(=O)Nc1ccc(S(=O)(=O)N(C)c2ccc(OCCOc3cccc(C)c3)cc2)cc1	-8	39*	24	4	-37	19
O=C(NCc1cccc(C(F)(F)F)c1)N1CCN(S(=O)(=O)c2ccccc2F)CC1	-7	-10	6	2	3	6
COc1ccc(S(=O)(=O)N2CCN(C(=O)c3ccc(COc4ccccc4)o3)CC2)cc1	0	-3	5	2	-10	7
